697 NFkB inh – lowers PMA/ionomycin-induced NF-kB signal in 697 B cells | 697 B-cell NF-kB luciferase reporter, 16 h | inhibition, % at 4 µM | 330,000 compounds, 0.33% hits | AID 435022; in the data active = inhibition above about 35%
UPR CHOP act – activators of apoptotic arm of unfolded protein response (CHOP); CHO-CHOP luciferase reporter, UPR activation, luminescence; percent of tunicamycin response over DMSO baseline; activation, % at 10 µM; 330,000 compounds, 0.34% hits; AID 449763;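 active = at 10 µM dose, activation of 40% or more, normalized to positive control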;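 also: 100% = tunicamycin at 10 µg/mL and 0% = DMSO alone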
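Test system: CHO CHOP reporter cells. Input: 500 CHO-CHOP cells per well. Medium: F12 with 10% FBS. Technique: luciferase luminescence. Measure: percent activation relative to tunicamycin control. Dosing: 10 µM compound, 0.5% DMSO. Timing: 16-18 h cell attachment, then 6 h compound exposure, 37 °C.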
Jurkat NFkB inh – lowers PMA/ionomycin-induced NF-kB signal in Jurkat cells. 330,000 compounds, 0.53% hits. inhibition, % at 4 µM. PMA/ionomycin-induced NF-kB luciferase reporter, luminescence; in the data active = inhibition above about 50%
CHOP inhibitor – inhibitors of CHOP induction in ER stress response; inhibition, % at 10 µM; AID 2732; CHO-K1 CHOP-promoter luciferase, tunicamycin-induced, 15-18 h; 220,000 compounds, 3.8% hits;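 active = compounds that reduced the stress-induced luciferase reporter signal by more than about 70% of percent inhibition, limit read from the data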;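 also: 0% = tunicamycin plus vehicle and 100% = wells without tunicamycin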
Gli-Sufu block – antagonists of Gli-Sufu signaling. Sufu-KO-LIGHT fibroblasts, Gli luciferase reporter luminescence. inhibition, % at 5 µM. AID 588413. 340,000 compounds, 0.74% hits;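 active = inhibition above about 55%, limit read from the data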;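 also: 0% = DMSO-treated cells and 100% = wells with medium but no cells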
UPR XBP1 act – activators of adaptive arm of unfolded protein response (XBP1); activation, % at 20 µM; CHO-XBP1 luciferase reporter, IRE1-XBP1 UPR activation, luminescence; percent of tunicamycin response, DMSO as zero; 330,000 compounds, 0.33% hits;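 active = versus positive control, 20 µM dose yields 30% or more activation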;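 also: 100% = tunicamycin at 10 µg/mL and 0% = DMSO only wells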
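Assay system: CHO-XBP1 luciferase reporter cells; Schedule: 6 h treatment, 37 °C; Detection: glow luminescence from Steady-Glo reagent; Benchmarks: high control tunicamycin 10 µg/mL final, low control DMSO vehicle only.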
Gli antag conf – Gli-SUFU antagonism confirmation, single concentration. inhibition, % at 5 µM. Sufu-KO-LIGHT cells, Gli luciferase reporter, luminescence. shares compounds with Gli-Sufu block. 2,500 compounds, 40% hits;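 active = mean inhibition at 5 µM reaching about 45%, limit read from the data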;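 also: plate controls were DMSO-treated cells for no effect and wells lacking cells for full effect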
SufuKO cytotox – cytotoxic in Gli-SUFU antagonist counter-screen | 2,500 compounds, 32% hits | cytotoxicity, % at 5 µM | shares compounds with Gli-Sufu block | Sufu-KO-LIGHT cells cytotoxicity, ATP luminescence | AID 651994;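 active = mean cytotoxicity at 5 µM above about 25%, limit read from the data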;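 also: cells exposed to compound overnight for roughly 16 to 18 hours; plate controls were DMSO wells with cells for no effect and medium without cells for full effect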
Wnt3a cs – inhibits Wnt3a reporter, counter-screen for Gli-SUFU antagonists. inhibition, % at 6.25 µM. 2,500 compounds, 20% hits. shares compounds with Gli-Sufu block. Wnt-LIGHT cells, Wnt3a-driven luciferase reporter, luminescence. AID 651995;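 active = mean inhibition above about 25%, limit read from the data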
* hit, by the source's call. Most compounds without a hit are left out; they make up all but 3.9% or so of the library.

`CN1CCN(S(=O)(=O)c2csc(C(N)=O)c2)CC1` gave 697 NFkB inh 2, UPR CHOP act 16, Jurkat NFkB inh 4, Gli-Sufu block -9 and UPR XBP1 act -10.
Screening C=CCn1c(O)c(N=NC(=S)Nc2cccc(C)c2)c2ccccc21 returned 697 NFkB inh 8, UPR CHOP act 15, Jurkat NFkB inh 4, CHOP inhibitor -51, Gli-Sufu block 53, UPR XBP1 act 0, Gli antag conf 57*, SufuKO cytotox 26* and Wnt3a cs -22.
For CCOC(=O)N1CCN(C(=O)c2cn(CC)c3ccc(S(=O)(=O)N(C)C4CCCCC4)cc3c2=O)CC1 the results were 697 NFkB inh -2, UPR CHOP act 0, Jurkat NFkB inh 14, Gli-Sufu block -2 and UPR XBP1 act -10.
For O=C1c2ccncc2C(=O)N1Cc1cccc(Cl)c1 the results were 697 NFkB inh -3, UPR CHOP act 0, Jurkat NFkB inh -9, CHOP inhibitor -4, Gli-Sufu block 1 and UPR XBP1 act -4.
CCN(C(=O)CSc1nnc(-c2ccncc2)n1Cc1ccccc1)C1CCS(=O)(=O)C1 (stereo not drawn) was read as 697 NFkB inh 13, UPR CHOP act 0, Jurkat NFkB inh 2, CHOP inhibitor -8, Gli-Sufu block 58*, UPR XBP1 act 3, Gli antag conf 15, SufuKO cytotox 19 and Wnt3a cs -6.
For Cc1ccc(Cn2nnc(C(=O)Nc3cccc(C)c3C)c2N)cc1 the results were 697 NFkB inh 9, UPR CHOP act 1, Jurkat NFkB inh -10, CHOP inhibitor 8, Gli-Sufu block 3 and UPR XBP1 act 10.
`CCOC(=O)c1ccc(NC(=O)c2ccc(OC(C)C)c(OC)c2)cc1` gave 697 NFkB inh -7, UPR CHOP act 1, Jurkat NFkB inh 5, CHOP inhibitor 12, Gli-Sufu block -20 and UPR XBP1 act -1.
Screening N#Cc1cccc(NC(=O)CNc2cccc(S(=O)(=O)N3CCCC3)c2)c1 returned 697 NFkB inh -10, UPR CHOP act 0, Jurkat NFkB inh 9, Gli-Sufu block 66*, UPR XBP1 act -4, Gli antag conf 17, SufuKO cytotox -3 and Wnt3a cs 8.
`Cc1cc(N/N=C/c2ccc(O)cc2O)nc(-n2nc(C)cc2C)n1` gave CHOP inhibitor -14, Gli-Sufu block 88*, Gli antag conf 60*, SufuKO cytotox 27* and Wnt3a cs -35.
Cc1ccnc(NC(=O)c2ccc(S(=O)(=O)N3CCCC3)cc2)c1 was read as 697 NFkB inh 4, UPR CHOP act 2, Jurkat NFkB inh 2, Gli-Sufu block -16 and UPR XBP1 act 2.
Screening COc1cc(/C=C2\CCn3c2nc2cc(C(=O)O)ccc2c3=O)ccc1OC(F)F returned 697 NFkB inh -13, UPR CHOP act 1, Jurkat NFkB inh -29, Gli-Sufu block 2 and UPR XBP1 act -8.
`COc1ccc(C(=O)c2cn[nH]c2-c2ccc(C)cc2O)cc1` gave 697 NFkB inh 5, UPR CHOP act 0, Jurkat NFkB inh 13, Gli-Sufu block -13 and UPR XBP1 act 3.
Cc1cc(NC(=O)c2cc(-c3ccc(OC(C)C)cc3)nc3ccccc23)no1 was read as 697 NFkB inh -34, UPR CHOP act 6, Jurkat NFkB inh -43, Gli-Sufu block -16 and UPR XBP1 act -3.
For O=[N+]([O-])c1ccc(N2CCN(Cc3ccccc3)CC2)s1 the results were 697 NFkB inh -33, UPR CHOP act -1, Jurkat NFkB inh -15, Gli-Sufu block 52, UPR XBP1 act 7, Gli antag conf 24, SufuKO cytotox 6 and Wnt3a cs -8.
For O=C(CNS(=O)(=O)c1ccc(Br)cc1)N1CCN(Cc2ccccc2)CC1 the results were 697 NFkB inh 1, UPR CHOP act -1, Jurkat NFkB inh -5, Gli-Sufu block -8 and UPR XBP1 act -4.
O=C(Nc1ccc2oc(-c3ccncc3)nc2c1)c1ccccc1 was read as 697 NFkB inh -19, UPR CHOP act 4, Jurkat NFkB inh -9, CHOP inhibitor -15, Gli-Sufu block 85*, UPR XBP1 act 4, Gli antag conf 21, SufuKO cytotox 1 and Wnt3a cs -25.
`O=C(CCN1C(=O)C2CC=CCC2C1=O)Nc1cccc(Cl)c1` (stereo not drawn) gave 697 NFkB inh 1, UPR CHOP act 0, Jurkat NFkB inh -3, Gli-Sufu block -8 and UPR XBP1 act -2.
`CC(NC(=O)CN1C(=O)NC2(CCc3ccccc32)C1=O)c1ccc2c(c1)OCCO2` (stereo not drawn) gave 697 NFkB inh 1, UPR CHOP act 1, Jurkat NFkB inh -10, Gli-Sufu block -8 and UPR XBP1 act 2.
`CCOC(=O)NC1CCc2cc(OC)c(OC)c(OC)c2-c2ccc(OC)c(=O)cc21` (stereo not drawn) gave Gli-Sufu block 63*, Gli antag conf 57*, SufuKO cytotox 57* and Wnt3a cs 9.
`Cc1ccc(C(=O)NNC(=O)c2ccc(NC(=O)C(C)(C)C)cc2)cc1` gave 697 NFkB inh 2, UPR CHOP act 2, Jurkat NFkB inh -2, Gli-Sufu block -12 and UPR XBP1 act -2.
`Cc1ccc(Cl)cc1N1CCN(C(=O)Cc2cn(C)c3ccccc23)CC1` gave 697 NFkB inh 12, UPR CHOP act 2, Jurkat NFkB inh 8, CHOP inhibitor 61, Gli-Sufu block 13 and UPR XBP1 act 2.
Cc1ccc([N+](=O)[O-])cc1S(=O)(=O)Nc1ccc(C(=O)NCC2CCCO2)cc1 (stereo not drawn) was read as 697 NFkB inh 7, UPR CHOP act 0, Jurkat NFkB inh -2, Gli-Sufu block 4 and UPR XBP1 act -3.
Screening COc1ccc(CNC(=O)[C@H](C)NC(=O)[C@@H]2Cc3ccccc3CN2)cc1 returned 697 NFkB inh 13, UPR CHOP act 0, Jurkat NFkB inh -2, Gli-Sufu block -29 and UPR XBP1 act 0.
